# Data reported in ChEMBL document CHEMBL5724801, “EUbOPEN Chemogenomics Library - Multiplex” (2024).
# Values joined by “and” are separate entries in the source; they are usually repeats but may differ in a detail not shown here. Equal entries are not always repeated.
# Tested on: HEK-293T
# Assay: Multiplex assay against HEK293T
# Format: toxicity, cell-based
# Settings: human
# Summary of the method: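 Live cells were stained at seeding with Hoechst33342, BioTracker Green Microtubule Cytoskeleton Dye, MitoTracker Red and Annexin V Alexa Fluor 680. Following compound addition, they were imaged on a CQ1 microscope at 37°C and 5% CO2 and gated by CellPathfinder machine learning into Hoechst high-intensity objects or normal cells, with normal cells split into healthy, pyknosed or fragmented nuclei and pyknosed cells into mitotic or apoptotic. Tubulin, mitochondrial-mass and membrane-permeability phenotypes are per cents of healthy-nucleus cells.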
# [1] = 12 h, 1 µM, compound concentration 1 uM
# [2] = 12 h, 10 µM, compound concentration 10 uM
# [3] = 24 h, 1 µM, compound concentration 1 uM
# [4] = 24 h, 10 µM, compound concentration 10 uM
# [5] = 48 h, 1 µM, compound concentration 1 uM
# [6] = 48 h, 10 µM, compound concentration 10 uM
structure (smiles),measurement,setting,value
CN[C@@H](C)C(=O)N[C@H](C(=O)N1CCC[C@H]1C(=O)Nc1snnc1-c1ccccc1)C1CCCCC1 [GDC-0152],Population Apoptotic (%),[1],31% and 60%
same,Population Fragmented Nuclei (%),[1],5%
same,Population Healthy Nuclei (%),[1],78% and 79%
same,Population Hoechst High Intensity Objects (%),[1],5% and 7%
same,Population Membrane Permeable-Phenotype (%),[1],0%
same,Population Mitochondria Different-Phenotype (%),[1],41% and 62%
same,Population Mitotic Cells (%),[1],68% and 39%
same,Population Normal (%),[1],94% and 92%
same,Population Pyknosed Nuclei (%),[1],15% and 14%
same,Population Tubulin-Different-Phenotype (%),[1],35% and 26%
same,Total Cell Count,[1],444 and 314
same,Population Apoptotic (%),[2],50% and 72%
same,Population Fragmented Nuclei (%),[2],6% and 7%
same,Population Healthy Nuclei (%),[2],73%
same,Population Hoechst High Intensity Objects (%),[2],13% and 20%
same,Population Membrane Permeable-Phenotype (%),[2],0%
same,Population Mitochondria Different-Phenotype (%),[2],78% and 89%
same,Population Mitotic Cells (%),[2],49% and 28%
same,Population Normal (%),[2],86% and 80%
same,Population Pyknosed Nuclei (%),[2],20% and 18%
same,Population Tubulin-Different-Phenotype (%),[2],78% and 72%
same,Total Cell Count,[2],362 and 330
same,Population Apoptotic (%),[3],30% and 38%
same,Population Fragmented Nuclei (%),[3],8% and 5%
same,Population Healthy Nuclei (%),[3],80% and 82%
same,Population Hoechst High Intensity Objects (%),[3],4% and 6%
same,Population Membrane Permeable-Phenotype (%),[3],1% and 0%
same,Population Mitochondria Different-Phenotype (%),[3],28% and 53%
same,Population Mitotic Cells (%),[3],69% and 61%
same,Population Normal (%),[3],95% and 93%
same,Population Pyknosed Nuclei (%),[3],10% and 12%
same,Population Tubulin-Different-Phenotype (%),[3],23% and 22%
same,Total Cell Count,[3],601 and 387
same,Population Apoptotic (%),[4],45% and 60%
same,Population Fragmented Nuclei (%),[4],10% and 12%
same,Population Healthy Nuclei (%),[4],71% and 68%
same,Population Hoechst High Intensity Objects (%),[4],7% and 21%
same,Population Membrane Permeable-Phenotype (%),[4],0%
same,Population Mitochondria Different-Phenotype (%),[4],74% and 80%
same,Population Mitotic Cells (%),[4],54% and 40%
same,Population Normal (%),[4],92% and 78%
same,Population Pyknosed Nuclei (%),[4],17% and 19%
same,Population Tubulin-Different-Phenotype (%),[4],69% and 58%
same,Total Cell Count,[4],454 and 400
same,Population Apoptotic (%),[5],31% and 40%
same,Population Fragmented Nuclei (%),[5],12% and 10%
same,Population Healthy Nuclei (%),[5],78% and 82%
same,Population Hoechst High Intensity Objects (%),[5],4% and 3%
same,Population Membrane Permeable-Phenotype (%),[5],1%
same,Population Mitochondria Different-Phenotype (%),[5],22% and 29%
same,Population Mitotic Cells (%),[5],68% and 60%
same,Population Normal (%),[5],95% and 96%
same,Population Pyknosed Nuclei (%),[5],9% and 6%
same,Population Tubulin-Different-Phenotype (%),[5],16%
same,Total Cell Count,[5],928 and 603
same,Population Apoptotic (%),[6],47% and 60%
same,Population Fragmented Nuclei (%),[6],12%
same,Population Healthy Nuclei (%),[6],73% and 70%
same,Population Hoechst High Intensity Objects (%),[6],16% and 21%
same,Population Membrane Permeable-Phenotype (%),[6],0%
same,Population Mitochondria Different-Phenotype (%),[6],74% and 76%
same,Population Mitotic Cells (%),[6],52% and 39%
same,Population Normal (%),[6],83% and 78%
same,Population Pyknosed Nuclei (%),[6],13% and 17%
same,Population Tubulin-Different-Phenotype (%),[6],55% and 52%
same,Total Cell Count,[6],538 and 417
CSc1nc(NC2CCCC2)c([N+](=O)[O-])c(NC2CCCC2)n1 [GS-39783],Population Apoptotic (%),[1],45% and 40%
same,Population Fragmented Nuclei (%),[1],11% and 3%
same,Population Healthy Nuclei (%),[1],74% and 85%
same,Population Hoechst High Intensity Objects (%),[1],8% and 4%
same,Population Membrane Permeable-Phenotype (%),[1],0%
same,Population Mitochondria Different-Phenotype (%),[1],41% and 68%
same,Population Mitotic Cells (%),[1],54% and 59%
same,Population Normal (%),[1],91% and 95%
same,Population Pyknosed Nuclei (%),[1],14% and 11%
same,Population Tubulin-Different-Phenotype (%),[1],30% and 27%
same,Total Cell Count,[1],346 and 301
same,Population Apoptotic (%),[2],29% and 40%
same,Population Fragmented Nuclei (%),[2],6% and 5%
same,Population Healthy Nuclei (%),[2],81% and 84%
same,Population Hoechst High Intensity Objects (%),[2],6% and 5%
same,Population Membrane Permeable-Phenotype (%),[2],0%
same,Population Mitochondria Different-Phenotype (%),[2],50% and 68%
same,Population Mitotic Cells (%),[2],70% and 60%
same,Population Normal (%),[2],93% and 94%
same,Population Pyknosed Nuclei (%),[2],12% and 10%
same,Population Tubulin-Different-Phenotype (%),[2],40% and 29%
same,Total Cell Count,[2],449 and 406
same,Population Apoptotic (%),[3],30% and 38%
same,Population Fragmented Nuclei (%),[3],12% and 7%
same,Population Healthy Nuclei (%),[3],76% and 84%
same,Population Hoechst High Intensity Objects (%),[3],7% and 8%
same,Population Membrane Permeable-Phenotype (%),[3],0%
same,Population Mitochondria Different-Phenotype (%),[3],25% and 51%
same,Population Mitotic Cells (%),[3],69% and 61%
same,Population Normal (%),[3],92% and 91%
same,Population Pyknosed Nuclei (%),[3],11% and 7%
same,Population Tubulin-Different-Phenotype (%),[3],19%
same,Total Cell Count,[3],492 and 360
same,Population Apoptotic (%),[4],27% and 37%
same,Population Fragmented Nuclei (%),[4],11% and 8%
same,Population Healthy Nuclei (%),[4],78% and 83%
same,Population Hoechst High Intensity Objects (%),[4],5% and 6%
same,Population Membrane Permeable-Phenotype (%),[4],1% and 0%
same,Population Mitochondria Different-Phenotype (%),[4],30% and 52%
same,Population Mitotic Cells (%),[4],72% and 62%
same,Population Normal (%),[4],94% and 93%
same,Population Pyknosed Nuclei (%),[4],10% and 7%
same,Population Tubulin-Different-Phenotype (%),[4],30% and 28%
same,Total Cell Count,[4],553 and 474
same,Population Apoptotic (%),[5],35% and 30%
same,Population Fragmented Nuclei (%),[5],15% and 13%
same,Population Healthy Nuclei (%),[5],74% and 77%
same,Population Hoechst High Intensity Objects (%),[5],3% and 6%
same,Population Membrane Permeable-Phenotype (%),[5],1% and 0%
same,Population Mitochondria Different-Phenotype (%),[5],22% and 32%
same,Population Mitotic Cells (%),[5],64% and 69%
same,Population Normal (%),[5],96% and 93%
same,Population Pyknosed Nuclei (%),[5],9% and 8%
same,Population Tubulin-Different-Phenotype (%),[5],22% and 24%
same,Total Cell Count,[5],775 and 505
same,Population Apoptotic (%),[6],17% and 30%
same,Population Fragmented Nuclei (%),[6],14% and 13%
same,Population Healthy Nuclei (%),[6],78% and 77%
same,Population Hoechst High Intensity Objects (%),[6],3% and 5%
same,Population Membrane Permeable-Phenotype (%),[6],1% and 0%
same,Population Mitochondria Different-Phenotype (%),[6],27% and 35%
same,Population Mitotic Cells (%),[6],82% and 69%
same,Population Normal (%),[6],96% and 94%
same,Population Pyknosed Nuclei (%),[6],7% and 8%
same,Population Tubulin-Different-Phenotype (%),[6],21%
same,Total Cell Count,[6],856 and 647
